Results of several laboratories.
Target: Aurora kinase C (AURKC, Homo sapiens, UniProt Q9UQB9)
Sequence (Q9UQB9 1-309, as in one of the studies): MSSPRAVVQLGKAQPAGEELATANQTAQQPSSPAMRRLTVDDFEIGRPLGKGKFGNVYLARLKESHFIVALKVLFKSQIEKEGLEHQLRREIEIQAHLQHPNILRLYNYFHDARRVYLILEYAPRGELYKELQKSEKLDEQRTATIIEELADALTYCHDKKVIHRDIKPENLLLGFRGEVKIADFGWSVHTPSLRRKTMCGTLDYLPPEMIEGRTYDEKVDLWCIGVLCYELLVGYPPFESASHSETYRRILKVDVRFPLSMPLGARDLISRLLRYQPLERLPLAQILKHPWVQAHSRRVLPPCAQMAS

COc1cnc(Nc2cccc(S(N)(=O)=O)c2)nc1N1CCN(c2ccccc2)CC1  remaining binding (binding; competition with immobilised ligand; 1 µM): 84%
O=C(c1ccc(Nc2ncc(Cl)c(-c3cc4ccccc4s3)n2)cc1)N1CCC(N2CCCC2)CC1  remaining binding (binding; competition with immobilised ligand; 1 µM): 1.8%
N[C@@H]1CCN(c2nccc(-c3cnn4ncccc34)n2)C1  remaining binding (binding; 1 µM): 100%
COc1ncc2cc3ccccc3nc2c1C#N  remaining binding (cell-free assay; competition with immobilised ligand; 5 µM): 100%
COc1ccnn2ncc(-c3ccnc(N(C)C)n3)c12  remaining binding (binding; 1 µM): 100%
O=C(O)[C@@H]1[C@@H](Cn2nnc3ccccc3c2=O)CC[C@H]1C(=O)c1ccc(OCCC2CCOCC2)cc1  remaining binding (cell-free assay; competition with immobilised ligand; 1 µM): 100%
CN(C)c1ncc(F)c(-c2cnn3ncccc23)n1  remaining binding (binding; 1 µM): 100%
COc1cnc(Nc2cccc(S(N)(=O)=O)c2)nc1N1CCN(c2ccccc2)C(=O)C1  remaining binding (binding; competition with immobilised ligand; 1 µM): 97%
CC(=O)Nc1c(C(C)=O)c(=O)n(C)c2nc(-c3ccc(Cl)cc3Cl)c(-c3ccc(Cl)cc3)cc12  remaining binding (cell-free assay; competition with immobilised ligand; 1 µM): 100%
C[C@H]1CCN(c2nccc(-c3cnn4ncccc34)n2)C1  remaining binding (binding; 1 µM): 95%
C=CC(=O)N1CCC(C(=O)NCC(=O)N2CCN(c3nc(-c4cnc(N)nc4C(F)F)nc(N4CCOCC4)n3)CC2)CC1  remaining binding (binding; competition with immobilised ligand; 1 µM): 100%
CN(c1nccc(-c2cnn3ncccc23)n1)C1CC1  remaining binding (binding; 1 µM): 100%
CNC(=O)Nc1ccc2c(c1)CC[C@@]21OC(=O)N(CC(=O)N(Cc2ccc(F)cc2)[C@@H](C)C(F)(F)F)C1=O  remaining binding (cell-free assay; competition with immobilised ligand; 1 µM): 100%
O=C(c1ccc(Nc2nccc(-c3cc4ccccc4s3)n2)cc1)N1CCC(N2CCCC2)CC1  remaining binding (binding; competition with immobilised ligand; 1 µM): 30%
F[C@@H]1CCN(c2nccc(-c3cnn4ncccc34)n2)C1  remaining binding (binding; 1 µM): 100%
Cn1nc(C(F)(F)F)cc1-c1cnc(N2CCc3cc(S(=O)(=O)Nc4c(F)cc(Cl)cc4F)cc(N4CCCC4=O)c32)nc1  remaining binding (cell-free assay; competition with immobilised ligand; 1 µM): 100%
CN(CCCC(F)(F)F)c1nccc(-c2cnn3ncccc23)n1  remaining binding (binding; 1 µM): 100%
COc1ccc2c(O[C@@H]3C[C@H]4C(=O)N[C@]5(C(=O)O)CC5/C=C\CCCCC[C@H](NC(=O)OC5CCCC5)C(=O)N4C3)cc(-c3csc(NC(=O)C(C)C)n3)nc2c1C (stereo partly shown)  remaining binding (cell-free assay; competition with immobilised ligand; 1 µM): 96%
FC(F)(F)Oc1cccc(-c2cnc3ccc(-c4ccncc4)nn23)c1  remaining binding (cell-free assay; competition with immobilised ligand; 5 µM): 78%
O=C(c1ccc(Nc2ncc(Cl)c(-c3ccc(Cl)s3)n2)cc1)N1CCC(N2CCCC2)CC1  remaining binding (binding; competition with immobilised ligand; 1 µM): 2.8%
O=C(NC[C@@H]1[C@H]2CN(C(=O)OCc3cc(C(F)(F)F)cc(C(F)(F)F)c3)C[C@@H]12)c1ccc2[nH]nnc2c1  remaining binding (cell-free assay; competition with immobilised ligand; 1 µM): 91%
O=C(NCC1CCOCC1)c1n[nH]cc1NC(=O)c1c(F)cccc1F  remaining binding (binding; competition with immobilised ligand; 1 µM): 79%
